Most compounds without a hit are left out; they make up all but 1.1% or so of the library.
PMI act hi M6P – human PMI activators, high substrate, primary screen, biochemical, fluorescence intensity, near-saturating mannose 6-phosphate; Mannose-6-phosphate isomerase (Homo sapiens), P34949; coupled PMI enzyme assay, resazurin fluorescence, 20 min; hits give high values; 1 = untreated enzyme, 0 = substrate-free blank; activation factor at 20 µM; 190,000 compounds, 0.34% hits; AID 1216, 2008;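 active = activation factor of 2 or more at 20 µM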
Target sequence (P34949 whole entry, looked up): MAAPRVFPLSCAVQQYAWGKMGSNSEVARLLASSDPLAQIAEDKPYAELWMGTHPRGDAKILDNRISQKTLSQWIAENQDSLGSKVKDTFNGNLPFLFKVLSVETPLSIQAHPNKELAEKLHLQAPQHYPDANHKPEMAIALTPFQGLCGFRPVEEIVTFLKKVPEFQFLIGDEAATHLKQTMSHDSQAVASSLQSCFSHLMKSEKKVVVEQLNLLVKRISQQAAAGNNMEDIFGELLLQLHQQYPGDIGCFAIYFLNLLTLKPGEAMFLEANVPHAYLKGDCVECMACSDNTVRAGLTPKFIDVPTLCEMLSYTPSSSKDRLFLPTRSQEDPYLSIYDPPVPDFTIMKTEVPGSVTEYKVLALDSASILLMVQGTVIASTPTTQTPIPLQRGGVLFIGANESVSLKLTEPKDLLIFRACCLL
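Technique: Diaphorase-driven resazurin-to-resorufin fluorescence, excitation 544, emission 590 nm | Assay system: Human PMI in coupled enzyme assay | Times: Enzyme reaction with compound 20 min at room temperature | Medium: HEPES-buffered pH 7.4 with magnesium and detergent | Reagent: Mannose-6-phosphate 1.0 mM (near-saturating) plus 0.22 mM NADP+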
Diaphorase act – compounds boosting diaphorase resazurin reduction – biochemical, uHTS, resorufin fluorescence, counter-screen for diaphorase-coupled primary assays, primary screen | AID 1229, 2008 | 190,000 compounds, 0.005% hits | Diaphorase/resazurin coupled assay, 16 min; hits give high values; 1 = vehicle wells, 0 = NADH-free wells | activation factor at 20 µM;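 active = diaphorase activity raised at least twofold by the compound at 20 µM; inactive = activation factor below 2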
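Material: Clostridium kluyveri diaphorase, purified enzyme; Quantity: enzyme 0.07 U/mL final; Medium: HEPES pH 7.4 buffer with MgCl2 and Tween 20; Dosing: single compound dose of 20 µM, 1% DMSO final; Schedule: 16 min reaction at room temperature; Measured by: red resorufin fluorescence at 544/590 nm excitation/emission.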
PMI activator – activators of human PMI, primary screen, biochemical, fluorescence intensity, near-Km mannose 6-phosphate. Mannose-6-phosphate isomerase (Homo sapiens), P34949. purified human PMI, coupled resazurin fluorescence, 20 min; hits give high values; 1 = vehicle control, 0 substrate-free wells. activation factor at 20 µM. 190,000 compounds, 0.005% hits. AID 1214, 2008;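 active = activation factor of 2 or more at 20 µM, relative to plate controls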
Diaphorase inh – diaphorase inhibitors and chemical oxidizers, primary screen, counter-screen for diaphorase-coupled primary assays, biochemical, uHTS, resorufin fluorescence. diaphorase resazurin-to-resorufin fluorescence, NADH, 16 min; bacterial (C. kluyveri) enzyme, not human. inhibition, % at 20 µM. 190,000 compounds, 0.69% hits. AID 1217, 2008;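 active = primary screen inhibition at 20 µM above a set limit, cut at about 50% in these data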;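 note: plate controls were DMSO with full reaction for no effect and wells lacking NADH for full effect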
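Assay system: diaphorase enzyme from Clostridium kluyveri. Quantity: enzyme working solution with 0.14 U/mL diaphorase. Schedule: reaction incubation of 16 min at room temperature. Technique: resorufin fluorescence, excitation 544 nm, emission 590 nm. Controls: No-NADH positive control and DMSO neutral control.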
G6PDH CS – L. mesenteroides G6PDH inhibitors, counter-screen for G6PDH-coupled screening assays, biochemical, Leuconostoc mesenteroides enzyme; glucose-6-phosphate dehydrogenase [Leuconostoc mesenteroides]; Purified L. mesenteroides G6PDH, diaphorase/resazurin coupled fluorescence, 45 min; inhibition, % at 5 µM; 200,000 compounds, 0.12% hits; in the data active = inhibition above about 50%
* = called active by the depositor.

For CCOCCCNC(=O)c1ccc(N2CCCC2)c(NS(=O)(=O)c2ccc(C)cc2)c1 the results were PMI act hi M6P 1.5, Diaphorase act 0.9, PMI activator 1.5, Diaphorase inh 11 and G6PDH CS 8.
COc1ccc(-c2cc(C(F)(F)F)nc(SCC(=O)NCCCN3CCOCC3)n2)cc1 was read as PMI act hi M6P 1, Diaphorase act 1, PMI activator 1, Diaphorase inh 4 and G6PDH CS 13.
`c1ccc(Cn2nnnc2C(c2ccccc2)N2CCN(c3nc4ccccc4s3)CC2)cc1` (stereo unspecified) gave PMI act hi M6P 0.9, Diaphorase act 0.7, PMI activator 0.9, Diaphorase inh 29 and G6PDH CS 10.
For CC1(C)CN(c2cccc(Br)c2)C1=O the results were PMI act hi M6P 1.1, Diaphorase act 1.1, PMI activator 1.1, Diaphorase inh -8 and G6PDH CS 3.
CCC(COC)NCc1cn(-c2ccc(OC)cc2)nc1-c1cccc(F)c1 (stereo unspecified) was read as PMI act hi M6P 1, Diaphorase act 1, PMI activator 1, Diaphorase inh 2 and G6PDH CS 2.
For Cc1cc(/C=c2/sc3nc4ccccc4n3c2=O)c(C)n1-c1ccccn1 the results were PMI act hi M6P 1.1, Diaphorase act 0.5, PMI activator 0.9, Diaphorase inh 52* and G6PDH CS 10.
For COc1ccc(CCNC(=O)CSc2nc3[nH]ncc3c(=O)n2-c2ccc(Cl)cc2Cl)cc1OC the results were PMI act hi M6P 1, Diaphorase act 0.3, PMI activator 1, Diaphorase inh 73* and G6PDH CS 2.
Oc1ccc(-c2cn3c(n2)SCC3)cc1O was read as PMI act hi M6P 0.5, Diaphorase act 0.5, PMI activator 0.4, Diaphorase inh 52* and G6PDH CS 24.
`CCOC(=O)N1CCN(Cc2ccc(O)c3ncccc23)CC1` gave PMI act hi M6P 0.4, Diaphorase act 0.3, PMI activator 0.4, Diaphorase inh 72* and G6PDH CS 47.
Cc1ccc(NC(=O)COC(=O)C2CCC(=O)N2)c([N+](=O)[O-])c1 (stereo unspecified) was read as PMI act hi M6P 0.9, Diaphorase act 1, PMI activator 1, Diaphorase inh 2 and G6PDH CS 7.
For Cc1ccc(NC(=O)N2CCC(=O)N2)cc1 the results were PMI act hi M6P 2*, Diaphorase act 0.9, PMI activator 1.3, Diaphorase inh 5 and G6PDH CS -2.
`Cc1c(NC(=O)CN2CCN(c3cccc(Cl)c3)CC2)c(=O)n(-c2ccccc2)n1C` gave PMI act hi M6P 1, Diaphorase act 0.9, PMI activator 1.1, Diaphorase inh 7 and G6PDH CS 4.
For COCCn1c(-c2ccc(Cl)cc2Cl)nc2c(c(=O)c3ccccc3n2C)c1=O the results were PMI act hi M6P 1.1, Diaphorase act 0.9, PMI activator 1, Diaphorase inh 14 and G6PDH CS -16.
Screening Cc1cc(C)c(C(N)=O)c(Nc2cccc3ccccc23)n1 returned PMI act hi M6P 0.4, Diaphorase act 0.1, PMI activator 0.4, Diaphorase inh 91* and G6PDH CS 4.
For O=C(CN1C(=O)NC2(CCCCC2)C1=O)NCc1ccc2c(c1)OCO2 the results were PMI act hi M6P 1.1, Diaphorase act 1.2, PMI activator 1.3, Diaphorase inh -20 and G6PDH CS 6.
CN(c1ccc(OCC(=O)OCC(=O)NCc2ccco2)cc1)S(=O)(=O)c1ccc2ccccc2c1 was read as PMI act hi M6P 0.9, Diaphorase act 0.8, PMI activator 0.9, Diaphorase inh 23 and G6PDH CS 3.
C#Cc1ccc([C@@H]2C=C(C(=O)N3CCN(Cc4ccc5c(c4)OCO5)CC3)O[C@H](OCCCCO)C2)cc1 was read as PMI act hi M6P 1, Diaphorase act 0.5, PMI activator 1, Diaphorase inh 53* and G6PDH CS 5.
`COc1cc(NC(=O)CN(C)S(=O)(=O)c2ccc(C)cc2)cc(OC)c1` gave PMI act hi M6P 1, Diaphorase act 0.9, PMI activator 0.9, Diaphorase inh 5 and G6PDH CS 5.
Screening Cc1ccc(-c2nnc(N3CC(C)OC(C)C3)c3ccccc23)cc1 (stereo unspecified) returned PMI act hi M6P 1.1, Diaphorase act 1.1, PMI activator 1.1, Diaphorase inh -7 and G6PDH CS 2.
Screening Cc1ccc(-c2c3c([nH]c(=S)c2C#N)CCCC3)o1 returned PMI act hi M6P 0.8, Diaphorase act 0.5, PMI activator 1, Diaphorase inh 51* and G6PDH CS 20.
`O=C(NC1CCCCC1)c1sc(=S)n2c1[nH]c(=O)c1ccccc12` gave PMI act hi M6P 0.8, Diaphorase act 0.6, PMI activator 0.5, Diaphorase inh 43 and G6PDH CS 5.
`Cc1c(Cl)cccc1NC(=S)N1CCN(C(=O)C2CCCO2)CC1` (stereo unspecified) gave PMI act hi M6P 1, Diaphorase act 0.9, PMI activator 1, Diaphorase inh 12 and G6PDH CS 24.
Screening COc1ccc(OC)c(NS(=O)(=O)Cc2ccccc2)c1 returned PMI act hi M6P 0.8, Diaphorase act 1.1, PMI activator 0.8, Diaphorase inh -7 and G6PDH CS 7.
N#CCCn1cc(/C=C2\NC(=S)N(c3ccccc3)C2=O)c(-c2ccc(F)cc2)n1 was read as PMI act hi M6P 0.9, Diaphorase act 0.2, PMI activator 0.9, Diaphorase inh 85* and G6PDH CS 16.
Screening Cc1nc(C/C(=N\Nc2ccccc2)c2ccc(O)cc2O)cs1 returned PMI act hi M6P 2.1*, Diaphorase act 0.7, PMI activator 1.4, Diaphorase inh 35 and G6PDH CS 1.
`COc1ccc(-c2nc(=S)c3ccc4ccccc4c3[nH]2)cc1` gave PMI act hi M6P 2.3*, Diaphorase act 0.9, PMI activator 1.7, Diaphorase inh 9 and G6PDH CS 0.
`CC(=O)c1c(NCCc2ccccc2)nc(=S)n(-c2ccccc2)c1C` gave PMI act hi M6P 0.6, Diaphorase act 0.1, PMI activator 0.8, Diaphorase inh 88* and G6PDH CS 2.
